Experimental data: publication PMC7614726 (ACS chemical neuroscience, 2020)
Blank lines part the entries; values can stand above or below the compound they belong to.

Tests used:
[1] = tested on: acetylated α-tubulin in human whole blood lymphocytes; experiment: Human whole blood assay, acetylated α-tubulin by flow cytometry; type: cell-based; conditions: 10 and 30 μM
Procedure, shortened: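 Whole blood from healthy volunteers (25 μL) was mixed with compound diluted in RPMI 1640/10% FBS, with 0.1% DMSO final in controls. Incubation was 30 min at 37°C/5% CO2, then 3.5 h more after adding medium. Cells were lysed/fixed 10 min at room temperature and permeabilised 20 min on ice. Staining used AF647-labelled anti-acetylated α-tubulin or isotype control, 20–30 min on ice. Flow cytometry used a lymphocyte gate.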

[2] = Precipitation on addition to culture medium; type: physicochemical; conditions: culture medium (RPMI 1640, 10% FBS)
wild-type SCG neurons = experiment: Axonal transport of mitochondria in dissociated wild-type SCG neurons; type: cell-based, mouse; conditions: 100 nM T-3796106, 250 nM T-3793168, 1 μM Tubastatin A, 24 h
[3] = tested on: SCG neurons expressing HSPB1^S135F; experiment: Axonal transport of mitochondria in SCG neurons expressing HSPB1 S135F; type: cell-based, mouse; conditions: 24 h, 100 nM T-3796106, 250 nM T-3793168, 1 μM Tubastatin A
Procedure, shortened: (§1)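 Medium contained NGF, 10% FBS and 4 μM aphidicolin. Nuclei were microinjected with mutant human HSPB1 plus mito-EGFP (total DNA ≤0.05 μg/μL). Controls got DMSO. Spinning-disk confocal at 37°C/5% CO2, […], frames 1 s apart for 2 min, 4–5 neurons per dish. Difference Tracker counted moving particles per 1000 pixels.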

[4] = tested on: SCG neurons expressing HSPB1^P182L; experiment: Axonal transport of mitochondria in SCG neurons expressing HSPB1 P182L; type: cell-based, mouse; conditions: 100 nM T-3796106, 250 nM T-3793168, 1 μM Tubastatin A
Procedure, shortened: as §1

- Concentration showing some precipitate when added in the culture medium [2]: 300 µM
Compound: O=C(CCCCCCNC(=O)c1cnc(N(c2ccccc2)c2ccccc2)nc1)NO [ACY-1215]
- Levels of acetylated a-tubulin at 10 versus 30 μM [1]: almost the same

Compound: CN1CCc2c(c3ccccc3n2Cc2ccc(C(=O)NO)cc2)C1 [Tubastatin A]
- Number, average and maximum velocity of axonally transported mitochondria (wild-type SCG neurons): no significant change
- Average and maximum speed of mitochondria movement [3]: unaffected by any of these treatments
- Rescue of anterograde mitochondrial transport (number of moving mitochondria) [3]: rescue of anterograde axonal transport
- Effect on mitochondrial movement [4]: no effect on mitochondrial movement
- Levels of acetylated a-tubulin at 10 versus 30 μM [1]: almost the same
